Values after ≈ are worked out from the molar mass of the structure shown.

One data set has as its system Staphylococcus aureus. The data set can be described thus: Antibacterial activity against Staphylococcus aureus ATCC 25923 assessed as reduction in bacterial growth incubated for 18 to 24 hrs by broth microdilution method. The format is functional. Summed up:
(§1)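 Bacteria grown overnight in cation-adjusted Mueller Hinton broth (CAMHB) at 37 °C, diluted 50-fold and grown 1.5–3 h to mid-log, then inoculated at 5×10^5 CFU mL^-1. Two-fold serial dilutions gave final 0.0039–64 μg mL^-1, plated in duplicate. Incubated 37 °C for 18–24 h. MIC was the lowest concentration with no visible growth (n ≥ 3).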
Background: Dilution methods test growth across graded concentrations, often in twofold steps.

In another data set the test system is Bacillus subtilis. The data set can be described thus: Antibacterial activity against Bacillus subtilis ATCC 6051 assessed as reduction in bacterial growth incubated for 18 to 24 hrs by broth microdilution method. Format: functional. In short, it runs like this:
as §1

In the next data set the test system is Enterococcus faecium. Nature of the data set: Antibacterial activity against Enterococcus faecium ATCC 35667 assessed as reduction in bacterial growth incubated for 18 to 24 hrs by broth microdilution method. The format is functional. In short, it runs like this:
as §1

In the next data set the test system is Klebsiella pneumoniae. The data set can be described thus: Antibacterial activity against Klebsiella pneumoniae ATCC 13883 assessed as reduction in bacterial growth incubated for 18 to 24 hrs by broth microdilution method. Format: functional. In short, it runs like this: as §1
A further data set deals with Acinetobacter baumannii. Nature of the data set: Antibacterial activity against Acinetobacter baumannii ATCC 19606 assessed as reduction in bacterial growth incubated for 18 to 24 hrs by broth microdilution method. The format is functional. The settings on record: ATCC 19606 = CIP 70.34 = JCM 6841. In short, it runs like this: as §1
For data set [1], the system named is Pseudomonas aeruginosa. The data set can be described thus: Antibacterial activity against Pseudomonas aeruginosa ATCC 27853 assessed as reduction in bacterial growth incubated for 18 to 24 hrs by broth microdilution method. Format: functional. In short, it runs like this: (§2)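 Bacteria grown overnight in cation-adjusted Mueller Hinton broth (CAMHB) at 37 °C, diluted 50-fold and grown 1.5–3 h to mid-log, then inoculated at 5×10^5 CFU mL^-1. Two-fold serial dilutions gave final 0.0039–64 μg mL^-1, plated in duplicate. Incubated 37 °C for 18–24 h.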

The subject of data set [2] is Pseudomonas aeruginosa. The data set can be described thus: Antibacterial activity against Pseudomonas aeruginosa PAO750 PAO397 harbouring delta efflux pump mutant assessed as reduction in bacterial growth incubated for 18 to 24 hrs by broth microdilution method. Format: functional. In short, it runs like this:
(§3)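 Broth microdilution in cation-adjusted Mueller Hinton broth. Overnight 37 °C cultures were diluted 50-fold and grown 1.5–3 h to mid-log, then seeded at 5×10^5 CFU mL^-1. Compounds were two-fold serially diluted, final range 0.0039–64 μg mL^-1, in duplicate. Plates were incubated at 37 °C for 18–24 h.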

Data set [3] concerns Escherichia coli. The data set can be described thus: Antibacterial activity against Escherichia coli ATCC 25922 assessed as reduction in bacterial growth incubated for 18 to 24 hrs by broth microdilution method. Format: functional. In short, it runs like this: as §2
Data set [4] concerns Escherichia coli. Nature of the data set: Antibacterial activity against Escherichia coli MB4902 harbouring lpxC mutant assessed as reduction in bacterial growth incubated for 18 to 24 hrs by broth microdilution method. The format is functional. Summed up: as §3
Data set [5] concerns Escherichia coli. Nature of the data set: Antibacterial activity against Escherichia coli MB5747 harbouring tolC mutant assessed as reduction in bacterial growth incubated for 18 to 24 hrs by broth microdilution method. Format: functional. In short, it runs like this: as §3
In data set [6] the test system is Escherichia coli. Nature of the data set: Antibacterial activity against Escherichia coli MB5746 harbouring lpxC and tolC double mutant assessed as reduction in bacterial growth incubated for 18 to 24 hrs by broth microdilution method. The format is functional. In short, it runs like this:
as §3

Data set [7] can be described thus: Drug uptake in Escherichia coli AG102 incubated for 30 to 45 mins by Hoechst 33342 and Syto9 staining based confocal microscopy. The format is ADME. Summed up: (§4)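 Colonies from LB agar were grown overnight in CAMHB at 37 °C, diluted ~40-fold and grown to OD600 0.4–0.6. Cells were pelleted, washed in HBSS and incubated with probe (50–100 μM) in HBSS at 37 °C for 30–45 min. […] were stained with Hoechst 33342 (5 μg mL^-1) or Syto-9 (10 μM) for 20 min, and membranes with FM4-64FX (5 μg mL^-1) for 5 min on ice. Samples were mounted and imaged by confocal microscopy.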

Data set [8] in a line: Drug uptake in Staphylococcus aureus incubated for 30 to 45 mins by Hoechst 33342 and Syto9 staining based confocal microscopy. Format: ADME. In short, it runs like this: as §4
Data set [9] can be described thus: Drug uptake in Escherichia coli AG102 incubated for 30 to 45 mins in presence of CCCP by Hoechst 33342 and Syto9 staining based confocal microscopy. The format is ADME. Summed up:
as §4

As to `[N-]=[N+]=NCCCN1CCN(c2cc3c(cc2F)c(=O)c(C(=O)O)cn3C2CC2)CC1`, the MIC in the data set on Staphylococcus aureus was 0.25 µg/mL (≈ 0.603 µM); with Bacillus subtilis, 0.06 to 0.25 µg/mL (≈ 0.145 to 0.603 µM); with Enterococcus faecium, 16 to 64 µg/mL (≈ 38.6 to 154 µM); in the data set on Klebsiella pneumoniae, 0.125 to 0.25 µg/mL (≈ 0.302 to 0.603 µM); with Acinetobacter baumannii, 0.25 to 0.5 µg/mL (≈ 0.603 to 1.21 µM); with Pseudomonas aeruginosa [1] it was 8 to 64 µg/mL (≈ 19.3 to 154 µM). Also, the MIC with Pseudomonas aeruginosa [2] fell in the range of 32 to 64 µg/mL (≈ 77.2 to 154 µM); in the data set with Escherichia coli [3], 0.06 to 0.25 µg/mL (≈ 0.145 to 0.603 µM); in the data set with Escherichia coli [4], 0.25 to 1 µg/mL (≈ 0.603 to 2.41 µM); in the data set with Escherichia coli [5], 0.25 to 1 µg/mL (≈ 0.603 to 2.41 µM); with Escherichia coli [6], 0.25 to 1 µg/mL (≈ 0.603 to 2.41 µM).
In the case of `CN(C)c1ccc2c(CC(=O)NCc3cn(CCCN4CCN(c5cc6c(cc5F)c(=O)c(C(=O)O)cn6C5CC5)CC4)nn3)cc(=O)oc2c1`, the MIC in the data set with Staphylococcus aureus was 16 µg/mL (≈ 22.9 µM); in the data set on Bacillus subtilis it was 4 µg/mL (≈ 5.72 µM); with Enterococcus faecium, 32 to 64 µg/mL (≈ 45.8 to 91.6 µM); with Klebsiella pneumoniae, 4 to 32 µg/mL (≈ 5.72 to 45.8 µM); in the data set with Acinetobacter baumannii, 32 µg/mL (≈ 45.8 µM); in the data set on Pseudomonas aeruginosa [1], 32 to 64 µg/mL (≈ 45.8 to 91.6 µM). Also, the MIC in the data set with Pseudomonas aeruginosa [2] was 2 to 8 µg/mL (≈ 2.86 to 11.4 µM); in the data set with Escherichia coli [3], 2 µg/mL (≈ 2.86 µM); in the data set on Escherichia coli [4], 2 µg/mL (≈ 2.86 µM); in the data set with Escherichia coli [5], 0.5 to 1 µg/mL (≈ 0.716 to 1.43 µM); with Escherichia coli [6], 0.5 to 1 µg/mL (≈ 0.716 to 1.43 µM). In addition, the Drug uptake entry in data set [7] and in data set [8] was “Active” each time.
As to `O=C(O)c1cn(C2CC2)c2cc(N3CCN(CCCn4cc(CNc5ccc([N+](=O)[O-])c6nonc56)nn4)CC3)c(F)cc2c1=O`, the minimum inhibitory concentration (MIC) is 32 to 64 µg/mL (≈ 50.6 to 101 µM) with Staphylococcus aureus; 8 µg/mL (≈ 12.6 µM) in the data set with Bacillus subtilis; 32 µg/mL (≈ 50.6 µM) with Enterococcus faecium; 8 to 16 µg/mL (≈ 12.6 to 25.3 µM) in the data set on Klebsiella pneumoniae; 32 to 64 µg/mL (≈ 50.6 to 101 µM) in the data set with Acinetobacter baumannii; 32 to 64 µg/mL (≈ 50.6 to 101 µM) in the data set on Pseudomonas aeruginosa [1]. For the same compound, the MIC in the data set on Pseudomonas aeruginosa [2] is 4 µg/mL (≈ 6.32 µM); in the data set on Escherichia coli [3] it was 8 µg/mL (≈ 12.6 µM); with Escherichia coli [4], 1 to 4 µg/mL (≈ 1.58 to 6.32 µM); in the data set with Escherichia coli [5] it was 0.125 to 0.25 µg/mL (≈ 0.198 to 0.395 µM); with Escherichia coli [6], 0.06 to 0.125 µg/mL (≈ 0.0948 to 0.198 µM). The Drug uptake result is reported as “Not Active” in [7], “Active” in data set [9] and “Active” in data set [8].
As to `O=C(O)c1cn(C2CC2)c2cc(N3CCNCC3)c(F)cc2c1=O` [CIPROFLOXACIN], the MIC in the data set on Staphylococcus aureus fell in the range of 0.125 to 0.5 µg/mL (≈ 0.377 to 1.51 µM); in the data set on Bacillus subtilis, 0.06 to 0.313 µg/mL (≈ 0.181 to 0.945 µM); in the data set with Enterococcus faecium, 1 to 8 µg/mL (≈ 3.02 to 24.1 µM); with Klebsiella pneumoniae, 0.015 to 0.06 µg/mL (≈ 0.0453 to 0.181 µM); with Acinetobacter baumannii, 0.5 to 1 µg/mL (≈ 1.51 to 3.02 µM).

What is called MIC is the smallest concentration in the dilution series that meets the test's criterion for growth inhibition.

(Values after ChEMBL document CHEMBL4373642, “Fluoroquinolone-derived fluorescent probes for studies of bacterial penetration and efflux” (Medchemcomm, 2019).)
